Bioassay records as filed in PubChem BioAssay.
In the library only some 1.3% were active in any assay of this set; here they are far more common.
RAD54 inh: inhibitors of human RAD54 branch migration, primary screen, biochemical, fluorescence, single point | DNA repair and recombination protein RAD54-like (Homo sapiens), Q92698 | RAD54 Holliday junction branch migration, FAM/BHQ fluorescence | inhibition, % at 10.4 µM | actives 0.14% (n = 360,000) | AID 602329, 2012;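 active means mean normalized replicate activity at least 40 and at least half of replicates scoring 40 or more; inconclusive means only one of the two criteria met; inactive means mean below 40 and under half of replicates reaching 40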;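 further: 0% = median of neutral control wells and 100% = median of positive control wells; inhibitors cause a drop in the FAM fluorescence signal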
S100A4 inh HTS: inhibitors of S100A4-myosin IIA peptide binding, primary screen, biochemical, fluorescence polarization, TAMRA-MyoIIA peptide; Protein S100-A4 (Homo sapiens), P26447; inhibition, % at 10.7 µM; actives 0.14% (n = 360,000);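 active means mean inhibition of at least 70% across replicates, with every replicate also reaching that level; inconclusive means mean inhibition reaches 70% but some replicates fall short; inactive means mean inhibition below 70%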
Target sequence (P26447 whole entry, looked up): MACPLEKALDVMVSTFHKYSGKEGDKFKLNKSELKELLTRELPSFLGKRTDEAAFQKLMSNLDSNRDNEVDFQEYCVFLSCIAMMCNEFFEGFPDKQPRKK
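Test system: S100A4 monomer protein. Medium: HEPES buffer with Ca2+, pH 7.2. Reagent: fluorescent myosin IIA peptide, 5 nM. Compound dosing: single-point compound testing. Timing: 5 min between mix addition and reading. Benchmarks: DMSO neutral and TFP positive wells.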
RAD52 anneal inh: RAD52 DNA annealing inhibitors, primary screen, biochemical, FRET, single point, set 2; actives 0.46% (n = 360,000); inhibition, % at 18.7 µM; AID 651710, 2012; recombinant RAD52 DNA annealing, FRET fluorescence; DNA repair protein RAD52 homolog (Homo sapiens), P43351;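 active means every replicate showing at least 50% inhibition; inconclusive means mean inhibition at least 50% but not in every replicate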
Target sequence (P43351 whole entry, looked up): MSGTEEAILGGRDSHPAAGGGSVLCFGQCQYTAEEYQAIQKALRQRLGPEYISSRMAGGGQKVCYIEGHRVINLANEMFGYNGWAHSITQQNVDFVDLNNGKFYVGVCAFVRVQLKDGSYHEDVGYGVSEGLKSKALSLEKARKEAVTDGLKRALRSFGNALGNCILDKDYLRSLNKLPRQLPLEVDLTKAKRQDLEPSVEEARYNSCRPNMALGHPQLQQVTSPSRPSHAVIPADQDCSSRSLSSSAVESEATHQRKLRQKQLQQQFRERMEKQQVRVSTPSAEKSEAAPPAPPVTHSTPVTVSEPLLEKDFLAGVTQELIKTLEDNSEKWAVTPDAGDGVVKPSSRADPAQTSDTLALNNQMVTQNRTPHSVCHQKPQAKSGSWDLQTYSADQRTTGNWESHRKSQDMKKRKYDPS
GSIS activator: GLuc luminescence reporter in INS-1E cells, primary screen for activators of glucose-dependent secretion of insulin; INS-1E GLuc reporter insulin secretion, 2-3 h; actives 0.61% (n = 370,000); activation, % at 16.6 µM;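 active means lowest replicate activation of at least 40%, so every replicate reaches that level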;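 further: 0% = median of neutral control wells and 100% = median of IBMX positive control wells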
AF4-AF9 inh: inhibitors of AF4 peptide binding to AF9, primary screen, biochemical, AlphaScreen, biotin-AF4 peptide, FLAG-AF9, single point | actives 0.47% (n = 350,000) | inhibition, % at 10 µM | Protein AF-9 (Homo sapiens), P42568;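 active means every replicate reaching a set inhibition limit, whatever the replicate mean, cut at about 25% in these data; inconclusive means mean inhibition reaches that limit but some replicates miss it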;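 further: 0% = plate neutral control median and 100% = total signal loss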
* marks the source's active call; other numbers are inactive results; ? = inconclusive; . = not tested or not shown.

SMILES	RAD54 inh	S100A4 inh HTS	RAD52 anneal inh	GSIS activator	AF4-AF9 inh
Cn1cccc1CC(=O)N/N=C/c1cccc2ccccc12	2	.	.	-2	.
CCCNC(=O)Nc1ccc2c(c1)OC[C@H](C)N(C(=O)CC)C[C@@H](C)[C@H](OC)CN(C)C2=O	-14	3	14	-3	-2
O=C(O)c1c(NC(=O)N2CCOCC2)sc2c1CCCC2	-2	3	-14	62*	-6
COc1ccc2nc(C)cc(N/N=C/c3ccc(F)cc3)c2c1	8	4	6	3	4
O=C(C[C@@H]1CC[C@@H](NC(=O)c2ccc3c(c2)OCO3)[C@@H](CO)O1)NCc1ccc(Oc2ccccc2)cc1	9	-8	9	-22	-5
Cc1ccc(S(=O)(=O)Nc2ccc3c(c2)C(=O)N([C@H](C)CO)C[C@@H](C)[C@@H](CN(C)S(=O)(=O)c2cn(C)cn2)OCCCC[C@H](C)O3)cc1	8	-3	-46	2	-3
CN(C)CCCN(C(=O)c1ccc(C(=O)c2ccccc2)cc1)c1nc2ccc(F)cc2s1	13	-4	49	.	17
O=C1NC(Cc2cccc(Cl)c2)COCc2cnnn2CCC1c1ccccc1 (centres undefined)	.	-6	8	-6	2
COc1ccc2oc(C(=O)Nc3nnc(C)s3)c(C)c2c1	8	1	-17	53*	1
COc1ccc(-n2c(-c3ccc(Cl)cc3)c[nH]c2=S)cc1	-11	-1	-11	200*	0
C/C=C/c1ccc(C2[C@@H]3CN(Cc4cccc(OC)c4)C[C@H]2N3)cc1 (some centres undefined)	.	.	.	-18	.
COCCNc1nc(N)c([N+](=O)[O-])c(NCC2CCCO2)n1 (centres undefined)	1	.	.	54*	.
COc1cccc(Nc2nc(C(N)CO)cs2)n1 (centres undefined)	14	-8	5	41*	4
CCCCCCCCNCCS(=O)(=O)NCCCCCCCC	-9	-4	6	682*	-9
COc1cc(/C=N/NC(=O)CCn2c3ccccc3c3ccccc32)cc(OC)c1OC	7	-17	-4	11	0
O=C(c1ccccc1)[C@H]1CC=CC[C@H]1C(=O)O	11	.	.	.	.
O=c1c2cc(F)ccc2sn1-c1ccccc1	4	-2	-3	-3	-20
CCOc1ccc(CCNC(=O)CCc2nc3ccccc3[nH]2)cc1OCC	.	-1	-16	31	-1
CCC(Sc1nc(-c2ccccc2)c(-c2ccccc2)[nH]1)C(=O)O (centres undefined)	-23	-31	-5	67*	-1
CCC[C@@H](CNC)NC[C@H](Cc1ccccc1)NCCCCc1ccccc1	26	-5	18	-7	-21
O=C(C[C@H]1CC[C@@H]2[C@H](COC[C@H](O)CN2S(=O)(=O)c2ccccc2)O1)NCC1CCCCC1	5	-45	55*	-1	16
COc1ccc(N(C(=O)CCl)C(C(=O)NCCc2ccccc2)c2cccs2)cc1 (centres undefined)	9	-3	-12	53*	1
Cc1noc(C)c1S(=O)(=O)Nc1ccc2c(c1)C(=O)N([C@H](C)CO)C[C@@H](C)[C@H](CN(C)S(=O)(=O)c1ccc(Cl)cc1)OCCCC[C@@H](C)O2	-2	-11	-47	-2	7
COc1cc2c(cc1OC)-c1cc(Nc3ccccc3Br)nc(=O)n1CC2	14	-3	5	73*	-3
O=C(Nc1ccc(F)cc1)N[C@H]1CC[C@H](CCNC(=O)c2ccccc2F)O[C@@H]1CO	.	-15	-7	5	-2
SMILES	RAD54 inh	S100A4 inh HTS	RAD52 anneal inh	GSIS activator	AF4-AF9 inh
CCC(=O)N(C)C[C@H]1Oc2cc(C#C[C@@H](C)O)ccc2S(=O)(=O)N([C@H](C)CO)C[C@@H]1C	.	.	.	-6	.
CN(C)c1ccc(N=Nc2ccc(C(=O)O)cc2)cc1	.	-5	-37	-1	1
Cc1ccc(S(=O)(=O)N[C@H]2CC[C@@H](CCNS(=O)(=O)Cc3ccccc3)O[C@H]2CO)cc1	-8	6	1	-2	-1
C[C@@H]1CN([C@@H](C)CO)C(=O)c2cccc(N(C)C)c2O[C@@H]1CN(C)C(=O)Nc1cccc2ccccc12	8	81*	-1	-4	2
C[C@@H]1CN([C@H](C)CO)C(=O)c2cc(-c3ccccc3)cnc2O[C@H]1CN(C)C(=O)C1CCOCC1	-4	23	-1	14	0
COC(=O)c1c(N)n(CCCN2CCOCC2)c2nc3ccccc3nc12	79*	.	.	.	.
CCN(C[C@H]1N[C@@](CC)(C(=O)OC)[C@H]2C(=O)N(C)C(=O)[C@@H]12)S(=O)(=O)c1ccc(OC)cc1	4	-2	-10	52*	-3
CCCCn1c(N2CCCC2)nc2c1c(=O)[nH]c(=O)n2C	1	-7	14	84*	1
CCOc1ccc(CCNC(=O)Cn2cccc2C(=O)c2ccccc2)cc1OCC	.	.	.	21	.
C[C@@H]1CCCCO[C@@H](CN(C)S(C)(=O)=O)[C@H](C)CN([C@H](C)CO)C(=O)c2cc(NC(=O)C3CCCCC3)ccc2O1	-8	-16	-1	7	6
C[C@@H]1CN([C@H](C)CO)S(=O)(=O)c2ccc(C#C[C@@H](C)O)cc2O[C@@H]1CN(C)C(=O)C1CC1	-4	121*	17	9	-8
COC(=O)c1cc(S(=O)(=O)NCC2CCN(Cc3cc(C)ccc3C)CC2)c[nH]1	1	-2	-17	55*	1
C[C@H]1CN([C@@H](C)CO)S(=O)(=O)c2ccc(-c3ccccc3)cc2O[C@H]1CN(C)C(=O)c1ccccc1F	.	.	.	-27	.
Cc1cc(C)nc(Nc2n[nH]c(COc3ccc4ccccc4c3)n2)n1	-9	.	.	62*	.
CC(=O)c1cc2c(cc1C)CCCC2(C)C	5	4	-8	43*	1
CCOc1ccc(CCN2C(=S)N([C@@H](Cc3ccc(O)cc3)CN3CCC[C@@H]3CN3C(=S)NC[C@@H]3CC(C)C)C[C@@H]2Cc2ccccc2)cc1	-5	-3	-23	-2	-13
CC(C)N1CCc2c(sc(NC(=O)c3cc(-c4cccs4)nc4ccccc34)c2C(N)=O)C1	78*	.	.	.	.
O=C(COc1ccc(Cl)cc1)NCCS(=O)(=O)N1CCN(c2ccccc2F)CC1	6	1	5	41*	1
CCOc1ccccc1CNC(=O)CCc1cn(C)c2ccccc12	-1	-9	-9	5	-2
